The values that follow come from ChEMBL document CHEMBL5661979, “Pharmacological inhibition of BMK1 suppresses tumor growth through promyelocytic leukemia protein” (Cancer Cell, 2010).

What all share (assay type): subcellular
The target in experiment [1] is Ephrin type-A receptor 2 (Homo sapiens, UniProt P29317). The experiment is described as follows: Inhibition of EphA2 in human HeLa cells lysate at 10 uM pre incubated for 15 mins followed by ATP acyl phosphate probe addition and measured after 10 mins by LC-MS/MS analysis relative to control. Particulars: time 25.0 min.
The target of experiment [2] is Serine/threonine-protein kinase A-Raf (Homo sapiens, UniProt P10398). The experiment is described as follows: Inhibition of ARAF in human HeLa cells lysate pre incubated for 15 mins followed by ATP acyl phosphate probe addition and measured after 10 mins by LC-MS/MS analysis. Put shortly:
(§1)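 KiNativ-type profiling in HeLa lysate (5 mg/mL total protein). Lysate preincubated 15 min with inhibitor at 50, 10, 2, 0.8 or 0 μM, then ATP or ADP acylphosphate probe added (5 μM final) for 10 min. Reaction stopped with urea and analysed by targeted MS, using up to four fragment ions per kinase peptide-probe conjugate. % inhibition calculated against untreated lysate. Duplicate reactions.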

Experiment [3] has as its target T1, Serine/threonine-protein kinase Nek9 (Homo sapiens) (UniProt Q8TD19).
T1 sequence (whole entry): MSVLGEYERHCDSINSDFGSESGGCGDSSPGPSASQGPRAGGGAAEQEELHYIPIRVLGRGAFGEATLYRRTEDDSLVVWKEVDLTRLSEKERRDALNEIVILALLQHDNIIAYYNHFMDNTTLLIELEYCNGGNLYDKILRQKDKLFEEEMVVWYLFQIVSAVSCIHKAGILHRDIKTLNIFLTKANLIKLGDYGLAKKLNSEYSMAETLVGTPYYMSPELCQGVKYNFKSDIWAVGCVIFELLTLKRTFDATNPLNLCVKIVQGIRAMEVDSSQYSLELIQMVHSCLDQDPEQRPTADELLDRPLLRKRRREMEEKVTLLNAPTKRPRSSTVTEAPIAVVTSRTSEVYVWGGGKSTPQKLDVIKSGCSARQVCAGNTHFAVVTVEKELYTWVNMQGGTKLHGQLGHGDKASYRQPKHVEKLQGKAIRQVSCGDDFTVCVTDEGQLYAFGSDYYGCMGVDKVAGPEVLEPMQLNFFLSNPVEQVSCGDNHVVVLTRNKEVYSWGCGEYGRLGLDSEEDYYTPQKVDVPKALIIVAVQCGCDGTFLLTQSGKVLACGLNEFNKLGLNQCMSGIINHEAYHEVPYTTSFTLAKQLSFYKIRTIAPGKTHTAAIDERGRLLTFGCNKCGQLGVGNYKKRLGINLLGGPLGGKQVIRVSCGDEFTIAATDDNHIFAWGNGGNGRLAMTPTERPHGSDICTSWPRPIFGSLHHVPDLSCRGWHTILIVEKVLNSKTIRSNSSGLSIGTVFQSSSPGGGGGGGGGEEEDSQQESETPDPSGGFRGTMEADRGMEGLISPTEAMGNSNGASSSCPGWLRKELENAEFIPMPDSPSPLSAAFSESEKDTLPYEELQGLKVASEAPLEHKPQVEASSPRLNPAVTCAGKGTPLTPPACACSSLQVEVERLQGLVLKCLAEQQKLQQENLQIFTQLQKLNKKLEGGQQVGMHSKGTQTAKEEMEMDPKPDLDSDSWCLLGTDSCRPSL
The experiment is described as follows: Inhibition of NEK9 in human HeLa cells lysate at 10 uM pre incubated for 15 mins followed by ADP acyl phosphate probe addition and measured after 10 mins by LC-MS/MS analysis relative to control. Particulars: time 25.0 min.

Experiment [4] addresses Dual specificity mitogen-activated protein kinase kinase 1 (Homo sapiens, UniProt Q02750). The experiment is described as follows: Inhibition of MAP2K1 in human HeLa cells lysate at 50 uM pre incubated for 15 mins followed by ATP acyl phosphate probe addition and measured after 10 mins by LC-MS/MS analysis relative to control. To be noted: time 25.0 min.
Experiment [5] concerns the target T2, c-Jun N-terminal kinase, JNK (Homo sapiens, UniProt P45983+P53779+P45984). The experiment is described as follows: Inhibition of JNK1/JNK2/JNK3 in human HeLa cells lysate pre incubated for 15 mins followed by ATP acyl phosphate probe addition and measured after 10 mins by LC-MS/MS analysis.
In experiment [6] the target is Serine/threonine-protein kinase LATS2 (Homo sapiens, UniProt Q9NRM7). The experiment is described as follows: Inhibition of LATS2 in human HeLa cells lysate pre incubated for 15 mins followed by ADP acyl phosphate probe addition and measured after 10 mins by LC-MS/MS analysis.
Experiment [7] concerns the target T3, Serine/threonine-protein kinase A-Raf (Homo sapiens) (UniProt P10398).
T3 sequence (whole entry): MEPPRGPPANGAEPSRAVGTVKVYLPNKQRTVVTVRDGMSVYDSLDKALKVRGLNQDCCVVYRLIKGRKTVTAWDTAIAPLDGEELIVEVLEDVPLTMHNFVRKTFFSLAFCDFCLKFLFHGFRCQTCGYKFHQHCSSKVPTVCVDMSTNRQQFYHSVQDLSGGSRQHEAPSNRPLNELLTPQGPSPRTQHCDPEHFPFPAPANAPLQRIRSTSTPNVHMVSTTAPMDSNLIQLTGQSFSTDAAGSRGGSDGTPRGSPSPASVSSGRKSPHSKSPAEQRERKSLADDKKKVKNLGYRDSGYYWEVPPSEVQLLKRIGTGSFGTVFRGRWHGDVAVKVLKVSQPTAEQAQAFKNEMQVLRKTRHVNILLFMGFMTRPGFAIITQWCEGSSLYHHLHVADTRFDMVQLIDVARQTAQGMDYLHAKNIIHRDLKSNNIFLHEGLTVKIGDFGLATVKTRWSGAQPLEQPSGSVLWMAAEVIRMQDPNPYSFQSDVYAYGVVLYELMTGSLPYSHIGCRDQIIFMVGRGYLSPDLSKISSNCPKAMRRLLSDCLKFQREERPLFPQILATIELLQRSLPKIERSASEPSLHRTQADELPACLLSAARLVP
The experiment is described as follows: Inhibition of ARAF in human HeLa cells lysate at 10 uM pre incubated for 15 mins followed by ATP acyl phosphate probe addition and measured after 10 mins by LC-MS/MS analysis relative to control. Particulars: time 25.0 min. Put shortly: as §1

The nature of experiment [8]: Inhibition of MST4/YSK1 in human HeLa cells lysate pre incubated for 15 mins followed by ADP acyl phosphate probe addition and measured after 10 mins by LC-MS/MS analysis.
The target in experiment [9] is T2, c-Jun N-terminal kinase, JNK. The experiment is described as follows: Inhibition of JNK1/JNK2/JNK3 in human HeLa cells lysate at 50 uM pre incubated for 15 mins followed by ATP acyl phosphate probe addition and measured after 10 mins by LC-MS/MS analysis relative to control. Particulars: time 25.0 min.

Some results are limits rather than exact numbers.

Chain of Serine/threonine-protein kinase LATS2 (Q9NRM7 whole entry): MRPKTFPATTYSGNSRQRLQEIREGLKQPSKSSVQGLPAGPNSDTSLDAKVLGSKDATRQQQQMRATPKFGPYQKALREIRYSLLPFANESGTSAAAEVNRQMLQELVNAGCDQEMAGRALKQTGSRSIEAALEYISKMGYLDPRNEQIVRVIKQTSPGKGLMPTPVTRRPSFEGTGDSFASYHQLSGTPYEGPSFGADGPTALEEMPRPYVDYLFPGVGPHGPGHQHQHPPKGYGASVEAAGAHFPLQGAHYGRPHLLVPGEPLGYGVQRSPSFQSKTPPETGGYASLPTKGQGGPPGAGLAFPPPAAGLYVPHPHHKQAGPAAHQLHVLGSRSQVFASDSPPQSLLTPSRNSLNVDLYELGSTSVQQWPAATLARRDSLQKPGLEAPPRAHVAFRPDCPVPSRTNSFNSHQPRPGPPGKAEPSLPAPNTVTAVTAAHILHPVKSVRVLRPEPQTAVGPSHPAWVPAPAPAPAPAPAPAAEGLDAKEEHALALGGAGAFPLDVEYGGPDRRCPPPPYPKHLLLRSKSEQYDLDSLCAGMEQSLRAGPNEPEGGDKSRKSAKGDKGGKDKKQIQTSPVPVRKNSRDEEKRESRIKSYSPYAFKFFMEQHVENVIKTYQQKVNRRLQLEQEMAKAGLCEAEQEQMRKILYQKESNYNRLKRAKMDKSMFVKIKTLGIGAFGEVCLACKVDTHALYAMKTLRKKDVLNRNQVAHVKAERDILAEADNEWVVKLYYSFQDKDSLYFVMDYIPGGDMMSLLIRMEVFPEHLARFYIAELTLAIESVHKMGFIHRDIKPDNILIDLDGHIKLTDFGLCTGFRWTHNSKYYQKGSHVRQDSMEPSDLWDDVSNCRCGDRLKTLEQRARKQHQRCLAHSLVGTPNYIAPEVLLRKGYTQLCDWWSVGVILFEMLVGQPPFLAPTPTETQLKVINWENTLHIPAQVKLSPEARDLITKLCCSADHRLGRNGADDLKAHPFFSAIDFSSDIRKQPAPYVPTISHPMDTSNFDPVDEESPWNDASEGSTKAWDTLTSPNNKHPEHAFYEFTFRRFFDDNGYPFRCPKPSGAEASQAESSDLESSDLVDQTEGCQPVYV
Chain of Ephrin type-A receptor 2 (P29317 whole entry): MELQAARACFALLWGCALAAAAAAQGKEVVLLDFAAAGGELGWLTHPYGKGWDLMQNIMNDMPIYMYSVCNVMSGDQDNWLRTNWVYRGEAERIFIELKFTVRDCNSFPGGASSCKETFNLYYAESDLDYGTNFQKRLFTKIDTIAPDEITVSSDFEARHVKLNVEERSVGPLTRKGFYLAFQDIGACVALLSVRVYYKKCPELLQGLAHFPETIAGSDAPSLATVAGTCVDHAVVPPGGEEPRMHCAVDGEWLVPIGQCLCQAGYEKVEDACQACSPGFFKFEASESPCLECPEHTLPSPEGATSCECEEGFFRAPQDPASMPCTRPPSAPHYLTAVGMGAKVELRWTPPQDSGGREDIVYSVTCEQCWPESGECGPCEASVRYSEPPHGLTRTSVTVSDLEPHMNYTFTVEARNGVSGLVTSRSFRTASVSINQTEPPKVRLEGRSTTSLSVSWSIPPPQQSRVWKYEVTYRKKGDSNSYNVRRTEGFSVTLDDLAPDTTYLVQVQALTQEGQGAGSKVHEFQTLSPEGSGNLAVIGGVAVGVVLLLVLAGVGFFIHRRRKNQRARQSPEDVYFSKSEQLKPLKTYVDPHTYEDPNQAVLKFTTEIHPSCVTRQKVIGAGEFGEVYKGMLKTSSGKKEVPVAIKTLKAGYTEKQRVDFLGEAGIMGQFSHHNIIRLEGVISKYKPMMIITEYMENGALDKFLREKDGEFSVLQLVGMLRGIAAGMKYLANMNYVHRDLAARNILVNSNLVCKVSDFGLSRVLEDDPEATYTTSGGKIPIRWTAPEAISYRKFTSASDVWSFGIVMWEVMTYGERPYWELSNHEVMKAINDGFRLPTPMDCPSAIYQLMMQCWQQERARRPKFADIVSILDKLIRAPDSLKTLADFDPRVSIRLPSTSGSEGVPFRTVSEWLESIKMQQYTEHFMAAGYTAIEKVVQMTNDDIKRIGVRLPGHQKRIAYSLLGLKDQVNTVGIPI
Chain of Dual specificity mitogen-activated protein kinase kinase 1 (Q02750 whole entry): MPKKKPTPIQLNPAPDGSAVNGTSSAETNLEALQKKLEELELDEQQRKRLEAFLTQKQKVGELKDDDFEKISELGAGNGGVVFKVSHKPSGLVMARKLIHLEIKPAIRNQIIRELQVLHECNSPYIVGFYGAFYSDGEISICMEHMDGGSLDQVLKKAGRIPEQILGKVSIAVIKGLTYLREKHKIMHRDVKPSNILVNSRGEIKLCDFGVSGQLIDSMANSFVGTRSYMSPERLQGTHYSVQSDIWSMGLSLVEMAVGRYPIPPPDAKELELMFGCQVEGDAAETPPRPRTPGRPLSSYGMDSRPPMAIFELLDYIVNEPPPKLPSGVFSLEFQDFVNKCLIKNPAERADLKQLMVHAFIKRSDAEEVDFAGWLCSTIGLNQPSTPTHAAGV

By inhibition is commonly meant the change of the read-out against control, counted positive when it falls. The IC50 is the concentration that inhibits the measured activity by half. A low value points to higher potency. With `CCOc1cc(N2CCC(O)CC2)ccc1Nc1ncc2c(n1)N(C)c1ccccc1C(=O)N2C`, the inhibition is -3.9% in experiment [1]; 4.3% in [3]; -7.3% in [4]; 11.2% in experiment [7]; -0.6% in experiment [9]. Besides, the IC50 in experiment [2], in experiment [5], in experiment [6] and in [8] was more than 50 µM throughout.
